The text below walks through data of ChEMBL document CHEMBL1142984, “Stabilization of G-quadruplex DNA and down-regulation of oncogene c-myc by quindoline derivatives” (J Med Chem, 2007).

Structures are written as SMILES. The source made the active and inactive calls. The calls are words filed in the database; no cut-off is given here.

Assay [1] is described as follows: Inhibition of Pu27-13, 14 oligomer hybridization with Pu27rev at 36 uM by PCR stop assay. In short, it runs like this: (§1)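 Test oligomer plus complementary strand ([…]) in 1×PCR buffer with 0.16 mM dNTP, 2.5 U Taq and derivative […]. Cycling: 94 C 3 min, then 30 cycles of 94 C 30 s, 58 C 30 s, 72 C 30 s. Products run on 15% nondenaturing polyacrylamide in 1×TBE, silver stained; quadruplex stabilization blocks extension.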

The test system of assay [2] is HepG2. Put plainly: Growth inhibition in HepG2 cells after 5 days. Type of assay: functional, cell-based. The settings on record: Homo sapiens, HepG2, 120 h. In short, it runs like this: (§2)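 Hep G2 cells in RPMI-1640 with 10% FBS at 37 C, 5% CO2. About 5000 cells seeded; compound ([…], freshly dissolved) added 24 h after plating and re-added at day 5. Cell counts and viability by trypan blue exclusion daily, days 1 to 8. IC50 calculated at days 5 and 7 of treatment.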

In assay [3] the test system is HepG2. Put plainly: Growth inhibition in HepG2 cells after 7 days. The assay is classed as functional, cell-based. The settings on record: Homo sapiens, HepG2, 168 h. In short, it runs like this:
as §2

Assay [4] has as its system HepG2. Put plainly: Inhibition of c-myc expression in HepG2 cells at 50 uM. Type of assay: functional, cell-based. The settings on record: Homo sapiens. The method in brief: (§3)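 About 5 × 10^5 Hep G2 cells seeded, treated 24 h after plating with derivative (6.25 to 100 µM) for 24 h. Total RNA extracted and reverse transcribed at 42 C for 60 min. PCR used […], 500 µM dNTPs, 36 cycles (95/50/72 C, 1 min each). Products read on 1.5% agarose against β-actin.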

The subject of the next assay is Ramos. In words: Inhibition of c-myc expression in Ramos cells at 10 uM. Type of assay: functional, cell-based. Particulars: Homo sapiens. The method in brief: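 Ramos cells (about 1 × 105 seeded) treated with derivative at […] and harvested 24 h later alongside untreated cells. RNA reverse transcribed at 42 C for 60 min. PCR used […], 36 cycles (95/50/72 C, 1 min each). Products resolved on 1.5% agarose.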

Assay [5] can be described thus: Stabilization of Pu27 oligomer by inducing G-quadruplex formation assessed as inhibition of hybridization with Pu27rev by PCR stop assay. The method in brief:
as §1

A short description of assay [6]: Inhibition of Pu27 oligomer hybridization with Pu27rev at 6 uM by PCR stop assay. In short, it runs like this:
as §1

The nature of assay [7]: Inhibition of Pu27 oligomer hybridization with Pu27rev at 36 uM by PCR stop assay. The method in brief: as §1
The subject of assay [8] is HepG2. Put plainly: Inhibition of c-myc expression in HepG2 cells at 100 uM. Type of assay: functional, cell-based. The settings on record: Homo sapiens. In short, it runs like this:
as §3

Assay [9] in a line: Inhibition of Pu27 oligomer hybridization with Pu27rev at 18 uM by PCR stop assay. In short, it runs like this:
as §1

What is called IC50 is the point on the concentration scale where inhibition reaches its midpoint. `CCN(CC)CCNc1c2ccccc2nc2c1[nH]c1ccccc12`: in assay [1], the result was inactive. The values for the IC50 in the assay on HepG2 [2] and with HepG2 [3] were 200 nM and 300 nM, respectively. For the same compound, the result (in the assay with HepG2 [4]; in the assay on Ramos; in assay [5]; in assay [6]) was Active.

Turning to `OCCCNc1c2ccccc2nc2c1[nH]c1ccccc12`, the outcome (in [7]; in the assay on HepG2 [8]; with Ramos; in [5]) was Active. Moreover, the outcome in [1] was inactive. Further, the IC50 with HepG2 [2] is 1000 nM; in the assay with HepG2 [3] it was 1300 nM.

As to `CN(C)CCNc1c2ccccc2nc2c1oc1ccccc12`, the outcome in assay [9] and in assay [5] was Active. In assay [1], the result was inactive.

With `CCN(CC)CCNc1c2ccccc2nc2c1oc1ccccc12`, the outcome in assay [9] and in [5] was Active. The result in assay [1] was inactive.

Turning to `CN(C)CCNc1c2ccccc2nc2c1[nH]c1ccccc12`, the result in [9] and in [5] was Active. Further, in assay [1], the outcome was inactive.

Take `CN(C)CCCNc1c2ccccc2nc2c1oc1ccccc12`: the result in assay [9] and in assay [5] was Active. The result in [1] was inactive.

With `CN(C)CCCNc1c2ccccc2nc2c1[nH]c1ccccc12`, the result in assay [9] and in [5] was Active. In addition, the outcome in [1] was inactive.

As to `OCCNc1c2ccccc2nc2c1[nH]c1ccccc12`, the result in assay [7] and in [5] was Active. The outcome in assay [1] was inactive.

In the case of `OCCNc1c2ccccc2nc2c1oc1ccccc12`, the result in [7] and in assay [5] was Active. Moreover, the outcome in assay [1] was inactive.

For the compound `OCCCNc1c2ccccc2nc2c1oc1ccccc12`, the result in assay [7] and in assay [5] was Active. Further, the outcome in assay [1] was inactive.
